Only some compounds are listed: those with a hit (about 5.2% of all), similar ones and a draw of the others.
HCV core dimer: blocks dimerization of HCV core protein; TR-FRET GST/Flag-core106 dimerization, 1536-well; inhibition, % at 5 µM; actives 0.33% (n = 300,000);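 active means inhibition above the mean of all tested compounds plus 3 SD, set per screening campaign, cut at about 45% in these data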
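System: GST-tagged and Flag-tagged HCV core protein residues 1-106 / Input: core106 proteins, GST 13.5 nM and Flag 17 nM / Buffer or medium: KF-containing HEPES buffer, pH 7.45, DTT, CHAPS, BSA / Probe or stimulus: Eu-anti-GST and XL665-anti-Flag labelled anti-tag antibodies / Schedule: 4 h, 22.5 °C incubation / Technique: TR-FRET 671 and 617 nm emission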
EBNA-1 inhibitor: blocks EBNA-1 binding to DNA; EBNA-1 DNA binding, fluorescence polarization; inhibition, % at 14.8 µM; actives 0.34% (n = 300,000); AID 1950; in the data active means inhibition above about 28%
ZTA DNA inh: counter-screen for EBNA-1 inhibitors: inhibitors of Epstein-Barr virus ZTA; P03206; ZTA-DNA binding, fluorescence polarization; inhibition, % at 11 µM; actives 0.15% (n = 320,000); AID 2234; in the data active means inhibition above about 33%
Target sequence (P03206 whole entry, looked up): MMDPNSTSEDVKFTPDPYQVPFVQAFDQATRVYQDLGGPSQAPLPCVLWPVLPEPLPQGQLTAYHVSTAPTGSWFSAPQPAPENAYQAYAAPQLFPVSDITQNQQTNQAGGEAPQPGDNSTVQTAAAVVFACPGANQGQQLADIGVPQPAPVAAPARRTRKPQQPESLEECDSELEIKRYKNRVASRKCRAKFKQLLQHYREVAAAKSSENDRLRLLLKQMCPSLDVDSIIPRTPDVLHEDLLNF
M18AAP inhibitor: blocks P. falciparum M18 aspartyl aminopeptidase | actives 1.2% (n = 290,000) | recombinant PfM18AAP, H-Glu-NHMec fluorogenic cleavage | inhibition, % at 7.35 µM;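 active means inhibition above the campaign mean inhibition over all tested compounds plus 3 SD, cut at about 28% in these data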;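 further: 0% = plate median of test compound wells and 100% = 2 mM ZnCl2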
ALR H2O2 inh: human ALR oxidase inhibition via reduced H2O2. purified ALR, DTT oxidation, H2O2 HRP-luminol luminescence. inhibition, % (concentration not given with the values). actives 3.8% (n = 290,000). AID 485317;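 active means mean replicate inhibition above about 79%, with every replicate also reaching it, limit read from the data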
Target sequence (P55789 whole entry, looked up): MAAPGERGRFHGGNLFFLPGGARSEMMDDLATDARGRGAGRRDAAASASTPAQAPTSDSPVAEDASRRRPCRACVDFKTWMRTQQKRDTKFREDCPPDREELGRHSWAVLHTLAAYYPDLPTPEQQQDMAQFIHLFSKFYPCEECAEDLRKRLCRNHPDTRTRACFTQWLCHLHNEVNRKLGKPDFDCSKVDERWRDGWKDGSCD
NS3 helicase inh: inhibitors of Hepatitis C virus NS3 helicase; actives 0.56% (n = 290,000); inhibition, % at 10.9 µM; NS3 helicase DNA unwinding, Cy5 molecular beacon fluorescence;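 active means inhibition above the mean of all tested compounds plus 3 SD, set per campaign, cut at about 35% in these data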;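 further: 0% = DMSO wells and 100% = thioflavine S control wells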
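Measured by: Cy5 fluorescence, 0 and 60 min reads / Assay system: NS3 helicase fragment of HCV / Control set: low DMSO, high thioflavine S at 110 µM / Times: 1 h reaction at 25 °C, ATP-initiated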
Active calls of the source: *; x = no result given.

SMILES	HCV core dimer	EBNA-1 inhibitor	ZTA DNA inh	M18AAP inhibitor	ALR H2O2 inh	NS3 helicase inh
COc1cccc(NC(=S)N2CCC(NC(=O)c3ccco3)CC2)c1	-10	-10	-9	1	-1	8
O=C1c2ccccc2NC(c2ccc(-c3cccc([N+](=O)[O-])c3)o2)N1O (stereo not drawn)	-1	11	-3	-4	90*	8
Cc1ccc(SCC(=O)N2c3ccccc3Sc3ccccc32)cc1	12	0	19	-13	-4	-5
COc1cc2cc(CCCOC(=O)c3ccco3)oc(=O)c2cc1OC	x	x	10	x	-10	x
O=C(Cc1ccccc1)NCC(=O)OCC(=O)c1ccc(Cl)c([N+](=O)[O-])c1	8	-9	-17	8	5	-6
NNC(=O)c1cc2sccc2s1	-4	-9	5	-7	98*	-5
Cc1cc(C(=O)NC2CCCCCCC2)ccc1[N+](=O)[O-]	3	-14	-4	x	-2	x
CC1CCCN(C(=O)N2c3ccccc3Sc3ccccc32)C1 (stereo not drawn)	-2	7	-18	0	63	-1
CCOC(=O)CC1CCCCN1Cc1nc(-c2ccc(F)c(OC)c2)oc1C (stereo not drawn)	-2	1	-25	4	-4	-2
CCC(C)[C@H](N)c1nnc(SCC(=O)Nc2cccc(Cl)c2)o1 (stereo partly drawn)	-2	-10	3	-8	41	-7
C[C@H](CO)N1C[C@H](C)[C@@H](CN(C)Cc2ccc(Cl)c(Cl)c2)Oc2c(NS(=O)(=O)c3cccs3)cccc2C1=O	x	x	x	x	0	x
O=[N+]([O-])c1cccc(S(=O)(=O)NCC2CC3CCC2C3)c1 (stereo not drawn)	10	-13	-10	13	-9	16
COc1ccc(N2CCN(c3ccnc4cc(Cl)ccc34)CC2)cc1	-9	-3	-13	-5	9	-11
Cc1ccc(N2C(=O)CS/C2=N\C(=S)Nc2ccccc2)cc1	-6	17	8	-11	90*	8
COc1ccc(NC(=O)CC2C(=O)Nc3ccccc3N2CC(=O)N2CCCC2)cc1 (stereo not drawn)	x	x	5	x	98*	x
C=CCNC(=O)/C(C#N)=C\c1cc(Cl)c(OCC)c(OC)c1	-5	-6	2	-1	98*	7
COc1cc([C@@H]2Oc3cc(C4Oc5cc(O)cc(O)c5C(=O)[C@H]4O)ccc3O[C@H]2CO)ccc1O (stereo partly drawn)	28	-1	4	x	99*	x
CC(=O)Nc1cccc(N=NN2CCOCC2)c1	-4	12	3	-6	7	3
CC1(C)CC[C@]2(C(=O)O)CC[C@]3(C)C(=CC[C@@H]4[C@@]5(C)CC[C@H](O[C@@H]6O[C@H](C(=O)O)[C@@H](O)[C@H](O[C@@H]7OC[C@H](O)[C@H](O)[C@H]7O)[C@H]6O)C(C)(C)[C@@H]5CC[C@]43C)[C@@H]2C1	x	x	x	x	3	x
COC(C(=O)N1CCC(CCC(=O)Nc2ccccc2)CC1)c1ccccc1 (stereo not drawn)	2	-2	1	-11	-11	-2
Cc1cccc(N2CCN(C(=O)CCNS(=O)(=O)c3cccs3)CC2C)c1 (stereo not drawn)	-3	-5	-18	1	93*	-6
CCc1ccc(NC(=O)CSc2nc(=O)n(CCCN3CCOCC3)c3c2CCC3)cc1	-1	-3	7	x	98*	x
O=C(NN1C(=O)/C(=C/C=C/c2ccco2)SC1=S)c1ccccc1O	70*	37*	49*	18	69	34
Cc1[nH][nH]c(=O)c1C(c1ccc(Cl)cc1)c1c(C)[nH][nH]c1=O	10	5	10	17	13	-1
Cc1ccc(/C=C2\SC(=S)N(c3cccnc3)C2=O)o1	-4	0	-4	31*	-1	17
SMILES	HCV core dimer	EBNA-1 inhibitor	ZTA DNA inh	M18AAP inhibitor	ALR H2O2 inh	NS3 helicase inh
CN(C)c1ccc(C2N(c3ccc(F)cc3)C(=O)C3CCCN32)cc1 (stereo not drawn)	-1	-6	4	3	97*	-8
Cc1ccc2c(c1)c1c(n2CC(O)CNC(CO)(CO)CO)CCCC1 (stereo not drawn)	-8	0	1	4	96*	-15
COc1ccc(C(C#N)=C2C=CC(=NO)C=C2)cc1	4	-6	-5	29*	96*	-2
Nn1c(SCC(=O)Nc2ccc(N3CCOCC3)cc2)nnc1C1CC1	x	x	x	x	99*	x
Cc1cc2cc(NC(=O)c3ccco3)ccc2[nH]1	0	-5	0	27	10	9
COc1cc(/C=N\NC(=O)OC(C)(C)C)ccc1OC(=O)c1ccco1	-4	0	0	-9	20	-14
CCOC(=O)NC(=O)/C(C#N)=N\Nc1cccc(OC)c1	-1	2	10	-2	98*	-10
CCn1c(=O)n(CC)c2cc(N3CCCC3)c(NC(=O)c3cccc(Cl)c3)cc21	-13	9	-1	32*	71	-1
C[N+]1(CC(=O)NNc2c3ccccc3nc3ccccc23)CCOCC1	-17	3	-17	1	99*	9
Cc1ccc(CSCc2ccc(C(=O)NC3CC3)o2)cc1	0	3	14	-1	-10	0
C/C(=N\NC(=O)COc1cccc(C)c1)c1ccc2ccccc2c1O	x	x	x	25	-10	1
CC1CC1C(=O)N1CCN(S(=O)(=O)c2cc(C(F)(F)F)cc(C(F)(F)F)c2)CC1 (stereo not drawn)	x	x	-9	x	19	x
COc1ccc(N(CC(=O)Nc2ccccc2OC)S(=O)(=O)c2ccc(NC(C)=O)cc2)cc1	5	10	7	-21	-2	11
COc1ccc(NC(=O)/C(C#N)=C\c2ccc(Br)o2)cc1	24	-9	0	-5	x	20
O=C1c2ccccc2C(=O)C1c1ccc(Br)cc1	-14	-3	-1	-3	2	-2
CCOc1cc(/C=C(\C#N)C(N)=O)ccc1OS(=O)(=O)c1ccccc1	6	4	6	5	98*	-5
CCOC(=O)c1sc2nc3c(SCCC#N)cc(C(=O)c4cc(F)ccc4O)cn3c(=O)c2c1C	50*	-11	13	0	-2	18
COc1ccc(CNC(=O)c2cccc3c2C(=O)N(Cc2cccnc2)C3)cc1	-2	1	-9	-1	x	-6
CCN=c1scc(C)n1/N=C/c1cc(Br)c(O)c(Br)c1	-13	8	-7	30*	70	26
COc1cccc(NC(=O)CSc2ccccn2)c1	-2	-7	-4	5	90*	-5
CCc1nc(SCC(=O)c2ccccc2)c2ccccc2n1	3	-5	-8	9	99*	-34
CCCn1cc(C(CC(=O)O)C(=O)O)c2ccccc21 (stereo not drawn)	3	3	-5	-3	1	-2

Source: PubChem (several laboratories)
